S100A4 MyoIIA: inhibitors of S100A4-myosin IIA peptide binding, primary screen, biochemical, fluorescence polarization, TAMRA-MyoIIA peptide. inhibition, % at 10.7 µM. Protein S100-A4 (Homo sapiens), P26447. actives 0.14% (n = 360,000). AID 652163, 2013;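 active means mean inhibition of at least 70% across replicates, with every replicate also reaching that level; inconclusive means mean inhibition reaches 70% but some replicates fall short; inactive means mean inhibition below 70%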
Target sequence (P26447 whole entry, looked up): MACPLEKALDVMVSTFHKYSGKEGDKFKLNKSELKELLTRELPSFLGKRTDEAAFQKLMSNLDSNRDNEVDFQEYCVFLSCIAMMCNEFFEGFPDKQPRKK
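Test system: S100A4 monomer protein. Medium: HEPES buffer with Ca2+, pH 7.2. Reagent: fluorescent myosin IIA peptide, 5 nM. Compound dosing: single-point compound testing. Timing: 5 min between mix addition and reading. Benchmarks: DMSO neutral and TFP positive wells.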
dFosB act: activators of delta FosB homodimer, primary screen, biochemical, fluorescence polarization, TAMRA-CDK5 oligo, single point; actives 0.99% (n = 340,000); AID 493131, 2011; purified delta FosB; percent of positive-control signal above neutral wells; Protein FosB (Mus musculus), P13346; activation, % at 25 µM;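 active means mean activation above about 17%, with every replicate also reaching it, limit read from the data, passing the limit was not always enough; inconclusive means only one of the two conditions met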
Target sequence (P13346 whole entry, looked up): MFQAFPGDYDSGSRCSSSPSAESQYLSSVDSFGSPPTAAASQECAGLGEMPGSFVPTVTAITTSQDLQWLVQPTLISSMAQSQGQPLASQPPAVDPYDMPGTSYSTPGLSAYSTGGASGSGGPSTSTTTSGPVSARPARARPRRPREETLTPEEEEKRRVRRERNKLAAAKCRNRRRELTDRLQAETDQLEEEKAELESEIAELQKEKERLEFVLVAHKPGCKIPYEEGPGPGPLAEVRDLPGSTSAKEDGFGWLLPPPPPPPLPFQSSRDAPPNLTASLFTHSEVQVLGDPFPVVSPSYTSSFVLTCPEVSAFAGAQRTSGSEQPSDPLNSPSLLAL
FGF22 binding: binders of human FGF22 protein, primary screen, FGF22 synaptogenesis inhibitor project, biophysical, thermal shift, single point. Fibroblast growth factor 22 (Homo sapiens), Q9HCT0. recombinant FGF22 thermal shift, SYPRO orange fluorescence; percent of sucrose octasulfate shift, DMSO zero. activity (Tm shift, normalised), % at 9.99 µM. actives 1.5% (n = 340,000). AID 651658, 2012;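 active means mean Tm shift, scaled 0 neutral to 100 positive control, at about 1.3% or above, every replicate too, limit read from the data; inconclusive means no clear call, values can overlap the other calls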
Target sequence (Q9HCT0 whole entry, looked up): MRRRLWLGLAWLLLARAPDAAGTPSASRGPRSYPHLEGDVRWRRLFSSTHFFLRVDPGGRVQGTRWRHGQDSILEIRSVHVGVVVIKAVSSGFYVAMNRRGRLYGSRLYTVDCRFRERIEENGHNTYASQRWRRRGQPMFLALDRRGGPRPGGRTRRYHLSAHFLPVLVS
CFTR F508del cor: F508del CFTR correction, initial screen, CFBE line, single point; CFBE cells, YFP halide quenching; stimulated with forskolin plus potentiator P3; % fluorescence drop versus neutral controls; activity (quench increase), % at 7.58 µM; actives 0.36% (n = 350,000); AID 720511, 2013;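 active means mean added fluorescence quench of at least 8% versus neutral control, with both replicates also reaching 8%; inconclusive means only one of the mean or replicate conditions met; inactive means mean below 8% and not both replicates reaching 8%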;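 further: cells transiently co-express mutant CFTR-F508del with the halide-sensitive YFP; corrector assay measuring rescue of mutant channel to the surface after 24 h compound exposure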
* hit, by the source's call; ? = inconclusive; / = not tested or not shown; ! = a repeat was not active. The list is not random: actives were taken first. Their share in the collection is about 2.2%.

SMILES	S100A4 MyoIIA	dFosB act	FGF22 binding	CFTR F508del cor
C=CCn1c(=O)c(C(C)=O)cn(N(C)c2ncc(C(F)(F)F)cc2Cl)c1=O	1.5	-0.8	43.1*	-2.2
COc1ccc(S(=O)(=O)N2CCOCC2)cc1NC(=O)[C@@H]1CCCN1C(=O)c1cccs1	0.8	-7.7	43.2*	-0.4
CNS(=O)(=O)c1cccc(C(=O)OCC(=O)c2cc(C)n(CC3CCCO3)c2C)c1 (configuration not stated)	-18.8	-12.5	-0.4	25.3*
CCOC(=O)N1CCN(C(=O)C(=O)NNC(=O)COc2ccc(Cl)cc2)CC1	4.3	0.6	43.5*	0.4
Cc1ccc(C2=C/C(=C/c3cccnc3)C(=O)O2)c(C)c1	0.6	-10.2	44.3*	3.1
Cc1nc(S/C(=C/c2ccc(OCc3ccc(C(=O)O)cc3)cc2)C(=O)O)n[nH]1	-0.5	-2.7	1.5*	1.3
COc1ccc(S(=O)(=O)N[C@@H]2CC[C@H](CC(=O)N3CCC(Cc4ccccc4)CC3)O[C@H]2CO)cc1	-0.3	/	-0.4	-0.3
CO[C@H]1CN(C)C(=O)c2cc(NC(=O)c3cc(C)on3)ccc2OC[C@H](C)N(CC2CC2)C[C@@H]1C	0.1	/	-0.1	-3.7
CN(C)c1ccc2c(c1)[C@H]1C[C@@H](CC(=O)NCC3CC3)O[C@@H](CO)[C@H]1O2	4.8	/	-1.1	0.5
CC(=O)OC(C)=O	78.9*	-0.3	0.1	1.8
CC(C)NC(=O)NCC[C@H]1CC[C@@H](NS(=O)(=O)c2ccc(-c3ccccc3)cc2)[C@H](CO)O1	17.4	/	0.0	0.0
O=c1c(Oc2ccccc2F)coc2cc(OCc3cnn(-c4ccccc4)c3)ccc12	-1.5	-6.8	43.2*	-1.3
COc1ccc(COCC(O)CN2CCC(C(N)=O)CC2)cc1OC (configuration not stated)	-7.2	-3.1	43.6*	2.2
O=C(c1cccc([N+](=O)[O-])c1)N1CCc2ccccc21	-2.8	0.8	0.2	0.1
CC(=O)N/N=C(\C)c1ccc2c(c1)OCCO2	-2.1	-1.8	43.1*	1.2
Cc1noc(C)c1S(=O)(=O)N(C)C[C@H]1Oc2c(NC(=O)c3cnccn3)cccc2C(=O)N([C@@H](C)CO)C[C@H]1C	4.4	/	-0.3	1.5
Cc1cccc(NC(=O)CSc2nnc(-c3ccc(S(=O)(=O)N4CCCC4)cc3)o2)c1	2.1	-1.6	-0.1	-1.2
CCc1ccc2oc(C(=O)Nc3nonc3CC)c(C)c2c1	1.5	-8.4	-0.1	1.5
COC(=O)c1cc(C(=O)N2CCN(c3cccc(Cl)c3)CC2)cc([N+](=O)[O-])c1	6.4	-5.9	0.2	8.7*
CC1CCc2c(sc3ncn(Cc4ccc(C(=O)O)cc4)c(=O)c23)C1 (configuration not stated)	-4.2	-6.2	43.2*	0.3
O=C([C@@H]1[C@@H](CO)[C@@H]2Cn3c(ccc(-c4ccccc4)c3=O)[C@H]1N2CCC(F)(F)F)N1CCOCC1	7.0	/	0.6	-2.2
CCN1C(=O)[C@@H]2[C@@H](c3ccc(-c4ccc(OC)cc4)cc3)N3CCC[C@@]3(C(=O)OC)[C@@H]2C1=O	-11.6	-4.6	43.9*	2.0
COC(=O)c1cc2ccc(OC)c(OC)c2c(=O)s1	/	-1.0	/	/
O=C(CN1CCOCC1)N[C@@H]1CC[C@@H](CCNC(=O)Nc2cc(F)ccc2F)O[C@@H]1CO	-3.7	/	0.2	-2.8
CC(C(=O)c1ccccc1)C(O)c1ccccn1 (configuration not stated)	5.3	-2.2	43.9*	-0.3
SMILES	S100A4 MyoIIA	dFosB act	FGF22 binding	CFTR F508del cor
COc1ccc(NC(=O)Nc2ccc3c(c2)C(=O)N([C@@H](C)CO)C[C@H](C)[C@H](CN(C)C(=O)c2ccccc2)OCCCC[C@H](C)O3)cc1	3.2	/	1.4*	6.5
C[C@@H]1CN([C@@H](C)CO)C(=O)c2cc(C#CC3CCCCC3)cnc2O[C@H]1CN(C)C(=O)C1CCCCC1	-1.4	/	-0.4	-2.5
CCOC(=O)C(CC)Sc1ccc2nnc(CCNS(=O)(=O)c3ccccc3)n2n1 (configuration not stated)	-2.2	-5.6	43.5*	3.9
Clc1ccccc1-c1nnc(CNC2CC2)o1	-1.8	1.3	43.6*	-2.7
O=C(CCSc1ccc(Cl)cc1)NCc1ccncc1	0.9	-4.3	0.1	0.9
COc1ccccc1NC(=O)/C(C#N)=C/c1c(C)nn(-c2ccc(F)cc2)c1Cl	-2.0	-10.1	43.2*	2.2
C[C@@H]1CN([C@@H](C)CO)C(=O)Cc2cc(NC(=O)Cc3cn(C)c4ccccc34)ccc2O[C@@H]1CN(C)C	-45.8	/	-0.2	-0.4
O=C(COC(=O)C1CC(=O)N(Cc2ccccc2)C1)Nc1ccc([N+](=O)[O-])cc1Br (configuration not stated)	-2.9	/	43.1*	0.3
Cc1c2cc(O)c(=O)cc-2oc2cc(O)c(O)cc12	180.1*	-249.9	0.1	16.8*
C[C@@H]1CN([C@@H](C)CO)C(=O)c2cc(NC(=O)Nc3ccc4c(c3)OCO4)ccc2O[C@@H]1CN(C)C(=O)Nc1ccccc1	/	/	-0.1	2.4
CNC(=O)c1[nH]nc2c1CCc1ccccc1-2	-14.7	-11.6	-0.2	-1.6
O=C(NCCc1ccc(Cl)cc1)c1ccc(Br)s1	-2.4	2.6	-0.3	0.6
Nc1nc(-c2cccs2)c(CC(=O)O)s1	0.9	-0.4	0.4	2.8
C[C@H]1CN([C@@H](C)CO)C(=O)c2cccc(NS(=O)(=O)c3ccc(Cl)cc3)c2O[C@H]1CN(C)C(=O)Nc1ccc(F)cc1	-10.4	/	-0.4	-4.1
O=S(=O)(c1ccc(N2CCN(S(=O)(=O)c3ccccc3)CC2)nc1)N1CCCC1	-15.4	-6.0	43.1*	-7.2
O=C(N/N=C/C=C/c1ccccc1)c1cccs1	1.2	-4.2	43.1*	0.4
CO[C@@H]1CN(C)C(=O)c2cc(NC(=O)C3CCC3)ccc2OC[C@H](C)N(C(=O)CN(C)C)C[C@H]1C	6.0	/	-0.4	-1.3
O=S(=O)(c1ccc(N2CCCC2)nc1)N1CCCC1	0.9	2.9	0.0	0.3
O=C(Cn1cnc2c(NCc3ccccc3)ncnc21)NCc1ccccc1	-0.9	-2.4	-0.2	2.0
CC(C)NC(=O)Nc1ccc2c(c1)C(=O)N([C@@H](C)CO)C[C@H](C)[C@@H](CN(C)C(=O)c1ccncc1)OCCCC[C@H](C)O2	13.4	/	0.1	-1.1
O=C(Nc1cccc(-c2nc3ccccc3s2)c1)c1cc(-n2cnnc2)ccc1Cl	/	-5.5	/	/
CC(C)c1nc2oc3c(NCCO)ncnc3c2c2c1COC(C)(C)C2	-1.3	-19.3	0.0	12.7*
C[C@@H]1CCCCO[C@@H](CN(C)C(=O)NC2CCCCC2)[C@H](C)CN([C@@H](C)CO)C(=O)c2cc(NC(=O)c3ccncc3)ccc2O1	2.4	/	0.9	2.9
Nc1n[nH]c2cc(=O)n(-c3cccc(C(F)(F)F)c3)nc12	-1.1	-1.0	43.4*	0.4
COCC#Cc1cnc2c(c1)C(=O)N([C@@H](C)CO)C[C@H](C)[C@H](CN(C)C)O2	12.8	/	0.2	3.7

Screens (PubChem BioAssay)
